Entries after “also recorded” stand apart in the source; their conditions may differ.
Tests used:
[1] = system: SW1990 and A427 xenograft; experiment: Preclinical mouse xenograft models; assay type: in vivo; details: corresponding to a 70% (or greater) inhibition of plasma SDMA; data not shown
[2] = Plasma PF-06939999 pharmacokinetics, noncompartmental; assay type: in vivo, human
How it was run: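 Test compound given orally on an empty stomach. Part 1 had intensive plasma sampling on cycle 1 day 1 and day 15; part 2 had sparse sampling. Plasma was assayed by a validated method with LLOQ 0.250 ng/ml; values below LLOQ were set to zero for summaries. Noncompartmental analysis was done within a dosing interval. Rac was based on AUCτ. Parameters were summarised by dose, cycle and day as geometric means.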

[3] = system: selected locally advanced or metastatic solid tumors; experiment: Tumor response by RECIST v1.1; assay type: in vivo, human; details: for Duration of response (DoR): part 1
PRMT5 = PRMT5 (Homo sapiens, UniProt O14744); experiment: Plasma SDMA pharmacodynamics by LC/MS; assay type: in vivo
How it was run: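 Plasma SDMA, a catabolic product of PRMT5 activity, was measured by LC/MS during oral test-compound dosing. Part 1 samples: pre-dose, 2 and 6 h on C1D1; 12 h C1D1 or pre-dose C1D2; pre-dose C1D8; pre-dose, 2 and 6 h on C1D15; pre-dose C1D22, C2D1 and C3D1. Part 2 samples: pre-dose C1D1, C1D8, C1D15, C1D22, C2D1, C3D1 and end of treatment.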

Sequence of PRMT5 (O14744 whole entry): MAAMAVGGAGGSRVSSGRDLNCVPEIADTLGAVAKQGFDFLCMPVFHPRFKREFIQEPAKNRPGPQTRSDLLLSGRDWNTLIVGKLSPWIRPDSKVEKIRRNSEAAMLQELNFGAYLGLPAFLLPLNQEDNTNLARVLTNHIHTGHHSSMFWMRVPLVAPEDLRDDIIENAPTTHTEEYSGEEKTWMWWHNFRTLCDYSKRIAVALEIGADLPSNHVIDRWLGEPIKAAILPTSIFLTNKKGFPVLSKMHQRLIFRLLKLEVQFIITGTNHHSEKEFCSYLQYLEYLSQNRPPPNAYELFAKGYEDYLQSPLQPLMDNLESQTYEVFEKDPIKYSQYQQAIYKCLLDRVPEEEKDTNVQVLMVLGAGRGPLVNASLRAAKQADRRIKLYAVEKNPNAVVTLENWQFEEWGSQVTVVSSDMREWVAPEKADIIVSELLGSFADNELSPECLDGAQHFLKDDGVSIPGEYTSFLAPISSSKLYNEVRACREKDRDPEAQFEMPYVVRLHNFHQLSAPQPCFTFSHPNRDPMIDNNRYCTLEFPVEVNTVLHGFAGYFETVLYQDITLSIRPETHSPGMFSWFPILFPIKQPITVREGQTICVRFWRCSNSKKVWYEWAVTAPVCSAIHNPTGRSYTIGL
Sequence of PRMT5 (Q9BQA1 whole entry partner): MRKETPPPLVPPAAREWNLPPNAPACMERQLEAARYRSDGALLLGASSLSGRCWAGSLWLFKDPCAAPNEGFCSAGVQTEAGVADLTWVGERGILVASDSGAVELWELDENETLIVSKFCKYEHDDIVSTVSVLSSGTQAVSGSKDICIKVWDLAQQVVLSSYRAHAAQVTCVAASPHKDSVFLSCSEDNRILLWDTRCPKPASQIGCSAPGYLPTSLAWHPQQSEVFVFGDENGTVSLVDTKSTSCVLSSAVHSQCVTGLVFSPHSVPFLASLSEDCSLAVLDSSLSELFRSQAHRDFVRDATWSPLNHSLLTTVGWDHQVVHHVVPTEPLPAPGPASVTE

## Cc1ncnc2c1ccn2[C@@H]1C[C@H](Oc2cc(C(F)F)c(F)c3c2CNCC3)[C@@H](O)[C@H]1O [PF-06939999]
[1]
  Tumor growth inhibition: ~100%
[2]; 0.5 mg q.d. to 6 mg b.i.d.
  Dose dependence of exposure (AUCτ and Cmax): exposure increased with dose; also recorded: increased in a dose-dependent manner
[2]; RP2D, 6 mg q.d.
  Variability of AUCτ: 38%
  Variability of Cmax: 26%
[2]; b.i.d. and q.d. regimens
  Time to steady-state PK: ≤ 15 days
[2]; indicated by Rac after b.i.d. dosing
  Effective half-life: > 24 h
[3]; part 1 + part 2, 3/54 patients
  Objective response rate: 6%
[3]; part 1 + part 2, 19 patients, response-assessable population (44 patients)
  Stable disease: 43.2%
[3]; part 1, 28 patients treated, two patients (HNSCC 2 mg b.i.d., NSCLC 4 mg b.i.d.)
  Confirmed PRs: 7%
[3]; confirmed responder with HNSCC, 2 mg b.i.d.
  Duration of response (DoR): 4 months
[3]; confirmed responder with NSCLC, 4 mg b.i.d.
  Duration of response (DoR): 5 months
[3]; part 2, 26 patients, 6 mg q.d., 8 patients
  Progressive disease: 31%
[3]; part 2, 26 patients, 6 mg q.d., 11 patients
  Disease control: 42%
[3]; part 2, 26 patients, 6 mg q.d., one patient with NSCLC
  Confirmed PR: 4%
PRMT5; 14-28 days post-dose, 0.5 mg q.d. or b.i.d.
  Plasma SDMA inhibition: ~60%
PRMT5; RP2D, 6 mg q.d.
  Plasma SDMA inhibition: around 80%
